BasE inh: BasE siderophore biosynthesis inhibition; purified BasE, fluorescence polarization binding displacement; inhibition, % (test concentration not listed); 0.1% of 84,000 active; in the data active = inhibition above about 25%, passing the limit was not always enough;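 note: 0% = negative plate control signal and 100% = positive plate control signal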
KSHV LANA nucl: LANA-nucleosome interaction inhibition; FITC-LANA1-23 / chicken nucleosome fluorescence polarization; hits give low values; z-score (test concentration not listed); 0.3% of 51,000 active; AID 720717;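 active = both repeat wells score below -2 in polarization z-score versus plate sample wells, excluding overly bright wells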
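System – purified chicken nucleosomes with FITC-labelled LANA N-terminal peptide (1-23) · Amount – 240 nM purified chicken nucleosomes (480 nM peptide binding sites), final · Also added – 50 nM FITC-LANA1-23 probe · Medium – TEN-BT buffer, pH 7.5 · Incubation – compound with peptide–nucleosome mix 10–45 min at room temperature · Detection – fluorescence polarization, ex 480 nm, em 535 nm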
An asterisk follows results filed as active; nt = not tested or not shown; ! = repeats disagree. Many of the other results were omitted from the sample, so hits are more common in it than they were.

SMILES	BasE inh	KSHV LANA nucl
COc1cccc(NC(=O)CSc2ncccn2)c1	1	-0.7
Cc1c(CSC(=N)N)c(C)c(CSC(=N)N)c(C)c1CSC(=N)N	-3	-2.9*
COC(=O)c1ccccc1NC(=O)C(C)C	0	0.5
NC(=O)C1CCN(Cc2cc(=O)oc3cc4c(cc23)CCC4)CC1	2	nt
COCCNC(=O)c1cc(Br)cs1	2	0.078
O=c1[nH]c(=O)c2nc3cc(C(F)(F)F)ccc3nc2[nH]1	13	-2.9*
Cc1cccc(OCC(=O)N(Cc2ccco2)Cc2ccco2)c1	28*	0.49
Cc1c2cnn(-c3ccccc3)c(=O)c2c(C)n1CCCC(=O)NC(C)(C)C	-2	1.1
COCC(C)NC(=S)Nc1ccc(F)cc1 (stereo unspecified)	1	nt
CC(C)c1ccc(C2=CC(=O)C=CC2=O)cc1	2	0.66
COc1ccc(CCN2C(=O)CC(Nc3ccccc3)C2=O)cc1OC (stereo unspecified)	0	nt
CN1C(N)=NC(=O)/C1=C/c1ccc(-c2ccc(Br)cc2)o1	-1	0.69
c1ccc2c(c1)Oc1ccccc1C2N1CCOCC1	2	0.33
O=C(O)c1ccccc1C1=Nc2ccc(O)cc2Oc2cc(O)ccc21	38	-6.1*
S=c1[nH]ncc2ccccc12	1	nt
O=C1Nc2ccccc2O/C1=C\c1ccc(C(=O)N2CCN(c3ccccn3)CC2)cc1	-1	0.26
Cc1cc(O)c(Cc2cc(Cl)c3cccnc3c2O)c(=O)o1	78*	nt
CCC(=O)Nc1cccc(C2=NN(C(C)=O)C(c3ccc(F)cc3)O2)c1 (stereo unspecified)	0	-1.1
Cc1ccc(N2CC(C(=O)NCc3ccncc3)CC2=O)cc1C (stereo unspecified)	0	-0.89
CCC(C)COc1ccc(O)cc1 (stereo unspecified)	nt	2.2
O=C(C1Cc2ccccc2CN1C(=O)c1ccco1)N1CCc2ccccc21 (stereo unspecified)	-3	nt
CN(C)/C=C1\SC(=S)N(c2ccc(Br)cc2)C1=O	8	-8.9*
O=C(O)c1ccccc1-c1ccccc1C(=O)O	-2	1.3
CCOC(=O)c1ccccc1NS(=O)(=O)c1ccc2c(c1)OCCO2	1	nt
O=C1c2ccccc2C(=O)N1Cc1cc(=O)n2ccsc2n1	2	nt
SMILES	BasE inh	KSHV LANA nucl
CCCCn1cnc2cc(NCc3ccncc3)ccc21	13	-0.39
O=C(CSc1ncccn1)N/N=C/c1cccc2c1OCCO2	1	-0.27
O=S(=O)(/N=C/c1ccco1)c1cccs1	0	0.032
C/C(Cn1nnc2ccccc21)=N/OC(=O)c1c(F)cccc1F	53*	0.5
O=C(CSc1ncccn1)N1CCc2ccccc2C1	1	0.45
CCN1C=CC2=C(C#N)C(N)C(C#N)(C#N)C(c3cccs3)C2C1 (stereo unspecified)	16	-6.3*
CC(C)CCNC(=O)C1CCCN(S(=O)(=O)N2CCC3(CC2)OCCO3)C1 (stereo unspecified)	2	-2.2*
COc1ccc(NC(=O)Cc2nc(-c3ccc(OC)cc3)no2)cc1	3	-0.53
O=C(CSC1=NNC(c2ccccn2)S1)Nc1cccc(Cl)c1 (stereo unspecified)	2	-2.1*
Nc1nnc(-c2cccs2)c(=O)n1N	31*	nt
N#Cc1cccc(C(=O)NCC(F)(F)F)c1	2	nt
CCc1ccc(-n2c(SCc3nnc(-c4cccs4)o3)nc3ccccc3c2=O)cc1	0	nt
Cc1cccc(C)c1NC(=O)C1CCN(S(=O)(=O)c2ccccc2)CC1	5	-0.27
OCCNC1CCCc2ccccc21 (stereo unspecified)	-2	-0.16
O=c1cc(CN2CCCc3ccccc32)nc2sccn12	12	-7.9*
O=C1CC(=O)c2ccc3c4c(ccc1c24)C(=O)CC3=O	27*	-0.28
O=C(Cc1ccc(F)cc1)Nc1cc(=O)[nH]c(=O)[nH]1	1	-2.2*
CN1CC=C2C(C#N)=C(N)C(C#N)(C#N)C(Cc3ccccc3)C2C1 (stereo unspecified)	19	-1.8
COc1ccc(N/N=C(\C#N)C(=O)Nc2ccccc2C(=O)O)cc1Cl	80*	nt
N#C/C(=C\C=C\c1ccco1)C(N)=S	33*	-0.63
COc1ccc(SCC(=O)c2cn(CCC#N)c3ccccc23)cc1	-3	nt
O=C(Nc1ccccc1N1CCOCC1)c1cccc(N2C(=O)c3ccccc3C2=O)c1	0	nt
CCCS(=O)(=O)Nc1ccccc1C(=O)NCc1ccccc1	0	nt
O=C(Cn1cnnn1)NC1CCCc2ccccc21 (stereo unspecified)	2	nt
CCC(=O)Nc1sc(C)c(CC)c1C(=O)NC1CC1	-4	0.48
SMILES	BasE inh	KSHV LANA nucl
COc1ccc(NS(=O)(=O)c2ccccc2)cn1	5	-0.16
CC(C)N1CC=C2C(C1)C(c1ccccc1Cl)C(C#N)=C(N)C2(C#N)C#N (stereo unspecified)	26*	-2.3*
CC(C)NC(=O)COn1nnc2ccc(Cl)cc21	4	nt
CN(Cc1nnc(-c2ccccc2)o1)C1CCCCC1	0	-0.65
Oc1ccc(Cl)c2cccnc12	-1	-0.12
CSc1scc2c1C(=O)CC(C)(C)C2	-1	nt
N#CC(C#N)=C(N)/C(C#N)=C\c1ccc(-c2ccccc2)o1	1	-0.11
CCN(C(=O)NC1(C(F)(F)F)Oc2ccc(Cl)cc2O1)C1CCCCC1 (stereo unspecified)	40*	-0.19
C=CCN1C(=O)NC(=O)/C(=C\c2cn(Cc3ccccc3)c3ccccc23)C1=O	4	nt

High-throughput results deposited in PubChem BioAssay by ICCB-Longwood Screening Facility, Harvard Medical School.
